Activity calls are given as the source filed them. The calls are words filed in the database; no cut-off is given here.
What was measured:
[1] = system: Meyerozyma guilliermondii; test: Antifungal activity against Candida guilliermondii IBA 155 assessed as diameter of zone inhibition incubated for 24 hrs by CLSI disc diffusion method; format: functional
Method in brief: (§1)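 Yeast disc diffusion on Mueller-Hinton agar supplemented with 2% glucose and 0.5 mg/L methylene blue. Compounds in DMSO. Yeasts subcultured on Sabouraud dextrose agar before testing. Zones read after 35 °C, 24 h.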

Candida albicans = test: Antifungal activity against Candida albicans ATCC 90028 assessed as diameter of zone inhibition incubated for 24 hrs by CLSI disc diffusion method; format: functional; method in brief: as §1
Pichia kudriavzevii = test: Antifungal activity against Candida krusei ATCC 6258 assessed as diameter of zone inhibition incubated for 24 hrs by CLSI disc diffusion method; format: functional; method in brief: as §1
Serratia marcescens = conditions: ATCC 13880
Escherichia coli [2] = test: Antibacterial activity against Escherichia coli ATCC 25922 assessed as diameter of zone inhibition measured after 18 hrs by CLSI disc diffusion method; format: functional
Method in brief: (§2)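 Disc diffusion on Mueller-Hinton II agar. Compounds dissolved in DMSO. Strains stored at -80 °C and subcultured twice on tryptic soy agar before testing. Inhibition zones read after 35 °C, 18 h.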

Burkholderia cepacia = test: Antibacterial activity against Burkholderia cepacia ATCC 25416 assessed as diameter of zone inhibition measured after 18 hrs by CLSI disc diffusion method; format: functional; method in brief: as §2
Staphylococcus aureus = test: Antibacterial activity against Staphylococcus aureus ATCC 6538P assessed as diameter of zone inhibition measured after 18 hrs by CLSI disc diffusion method; format: functional; method in brief: as §2
Enterococcus faecium = test: Antibacterial activity against Enterococcus faecium ATCC 6057 assessed as diameter of zone inhibition measured after 18 hrs by CLSI disc diffusion method; format: functional; method in brief: as §2
[3] = Dissociation constant, pKa1 of compound in 0.1 M NaOH by potentiometric analysis; format: physicochemical
Pseudomonas aeruginosa [4] = test: Antibacterial activity against Pseudomonas aeruginosa ATCC 27853 assessed as diameter of zone inhibition measured after 18 hrs by CLSI disc diffusion method; format: functional, organism-based; method in brief: as §2
Bacillus subtilis = test: Antibacterial activity against Bacillus subtilis ATCC 6633 assessed as diameter of zone inhibition measured after 18 hrs by CLSI disc diffusion method; format: functional; method in brief: as §2
Proteus mirabilis = test: Antibacterial activity against Proteus mirabilis ATCC 12453 assessed as diameter of zone inhibition measured after 18 hrs by CLSI disc diffusion method; format: functional; method in brief: as §2
Acinetobacter baumannii [5] = test: Antibacterial activity against Acinetobacter baumannii ATCC 19606 assessed as diameter of zone inhibition measured after 18 hrs by CLSI disc diffusion method; format: functional; method in brief: as §2
Candida tropicalis = test: Antifungal activity against Candida tropicalis IBA 171 assessed as diameter of zone inhibition incubated for 24 hrs by CLSI disc diffusion method; format: functional; method in brief: as §1
Saccharomyces cerevisiae = test: Antifungal activity against Saccharomyces cerevisiae ATCC 9763 diameter of zone inhibition incubated for 24 hrs by CLSI disc diffusion method; format: functional
Method in brief: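 Disc-diffusion run on Mueller-Hinton II agar with 2% glucose and 0.5 mg/L methylene blue, using compounds in DMSO. Yeast was precultured on Sabouraud dextrose agar (24–48 h, 30 °C). Zones read after 24 h at 35 °C.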

Enterobacter cloacae = test: Antibacterial activity against Enterobacter cloacae DSM 6234 assessed as diameter of zone inhibition measured after 18 hrs by CLSI disc diffusion method; format: functional; method in brief: as §2
Enterococcus faecalis = test: Antibacterial activity against Enterococcus faecalis ATCC 29212 assessed as diameter of zone inhibition measured after 18 hrs by CLSI disc diffusion method; format: functional; method in brief: as §2
[6] = system: Staphylococcus epidermidis; test: Antibacterial activity against Staphylococcus epidermidis ATCC 12228 assessed as diameter of zone inhibition measured after 18 hrs by CLSI disc diffusion method; format: functional; method in brief: as §2
[7] = system: Stenotrophomonas maltophilia; test: Antibacterial activity against Stenotrophomonas maltophilia ATCC 13637 assessed as diameter of zone inhibition measured after 18 hrs by CLSI disc diffusion method; format: functional; method in brief: as §2
Candida parapsilosis = test: Antifungal activity against Candida parapsilosis ATCC 22019 assessed as diameter of zone inhibition incubated for 24 hrs by CLSI disc diffusion method; format: functional; method in brief: as §1
Klebsiella pneumoniae [8] = conditions: ATCC 13883
[9] = system: Bordetella bronchiseptica; test: Antibacterial activity against Bordetella bronchiseptica ATCC 4617 assessed as diameter of zone inhibition measured after 18 hrs by CLSI disc diffusion method; format: functional; method in brief: as §2
Klebsiella pneumoniae [10] = test: Inhibition of beta lactamase KPC-3 in Klebsiella pneumoniae 83 assessed as potentiation of ceftazidime-induced antibacterial activity by measuring ceftazidime MIC at 16 mg/L incubated for 18 hrs by broth dilution method (reference value: >[…] mg/L)
Klebsiella pneumoniae [11] = test: Inhibition of beta lactamase SHV-12 in Klebsiella pneumoniae ATCC 700603 assessed as potentiation of ceftazidime-induced antibacterial activity by measuring ceftazidime MIC at 16 mg/L incubated for 18 hrs by broth dilution method (reference value: […] mg/L)
Escherichia coli [12] = test: Inhibition of beta lactamase KPC-3 in Escherichia coli 82 TR assessed as potentiation of ceftazidime-induced antibacterial activity by measuring ceftazidime MIC at 16 mg/L incubated for 18 hrs by broth dilution method (reference value: […] mg/L)
Pseudomonas aeruginosa [13] = test: Inhibition of beta lactamase AmpC in Pseudomonas aeruginosa MUW 700 assessed as potentiation of ceftazidime-induced antibacterial activity by measuring diameter of zone inhibition at 0.3 mg incubated for 18 hrs in presence of 30 ug ceftazidime by CLSI disc diffusion method (Rvb=11 mm)
Method in brief: (§3)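 AmpC combination disc test on Mueller-Hinton agar, following EUCAST guidance and Yagi et al. Inhibition zones were compared between a CAZ-30 disc and a ceftazidime disc plus agent or PBA, each at 0.3 mg per disc. Plates were incubated at 35 °C for 18 h. A zone difference of at least 5 mm was counted as inhibition.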

Acinetobacter baumannii [14] = test: Inhibition of beta lactamase OXA-24 in Acinetobacter baumannii 181 assessed as potentiation of meropenem-induced antibacterial activity by measuring meropenem MIC at 16 mg/L incubated for 18 hrs by broth dilution method (reference value: […] mg/L)
Klebsiella pneumoniae [15] = test: Inhibition of beta lactamase CMY-2 in Klebsiella pneumoniae 78 assessed as potentiation of ceftazidime-induced antibacterial activity by measuring ceftazidime MIC at 16 mg/L incubated for 18 hrs by broth dilution method (reference value: >[…] mg/L)
Klebsiella pneumoniae [16] = test: Inhibition of beta lactamase KPC-3 in Klebsiella pneumoniae 81 assessed as potentiation of meropenem-induced antibacterial activity by measuring meropenem MIC at 16 mg/L incubated for 18 hrs by broth dilution method (reference value: […] mg/L)
[17] = system: Klebsiella pneumoniae 700603; test: (§4) Inhibition of extended-spectrum beta lactamase in Klebsiella pneumoniae ATCC 700603 assessed as potentiation of cefotaxime-induced antibacterial activity by measuring diameter of zone inhibition at 0.3 mg incubated for 18 hrs in presence of 10 ug cefotaxime by CLSI disc diffusion method (Rvb=19 mm)
Method in brief: (§5)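 EUCAST ESBL combination disc test on Mueller-Hinton agar. Zones were compared between a ceftazidime or cefotaxime disc alone and the same disc plus agent at 0.3 mg per disc. Clavulanic acid discs at 0.01 mg per disc served as reference. Plates were incubated at 35 °C for 18 h. A difference of at least 5 mm was counted as inhibition.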

[18] = biological target: Class A carbapenemase KPC-2 (Escherichia coli) (UniProt A8DS27); test: Inhibition of beta lactamase KPC-2 in Escherichia coli 76 assessed as potentiation of ceftazidime-induced antibacterial activity by measuring ceftazidime MIC at 16 mg/L incubated for 18 hrs by broth dilution method (reference value: >[…] mg/L)
Escherichia coli [19] = test: Inhibition of beta lactamase KPC-3 in Escherichia coli 82 TR assessed as potentiation of meropenem-induced antibacterial activity by measuring meropenem MIC at 16 mg/L incubated for 18 hrs by broth dilution method (reference value: 2 mg/L)
Klebsiella pneumoniae [20] = test: Inhibition of beta lactamase KPC-2 in Klebsiella pneumoniae 75 assessed as potentiation of ceftazidime-induced antibacterial activity by measuring ceftazidime MIC at 16 mg/L incubated for 18 hrs by broth dilution method (reference value: […] mg/L)
[21] = system: Klebsiella pneumoniae ATCC BAA-1705; test: Inhibition of beta lactamase KPC-2 in Klebsiella pneumoniae ATCC BAA 1705 assessed as potentiation of ceftazidime-induced antibacterial activity by measuring ceftazidime MIC at 16 mg/L incubated for 18 hrs by broth dilution method
Klebsiella pneumoniae [22] = test: Inhibition of beta lactamase KPC-3 in Klebsiella pneumoniae 83 assessed as potentiation of meropenem-induced antibacterial activity by measuring meropenem MIC at 16 mg/L incubated for 18 hrs by broth dilution method (reference value: […] mg/L)
Pseudomonas aeruginosa [23] = test: Inhibition of beta lactamase AmpC in Pseudomonas aeruginosa 700 assessed as potentiation of ceftazidime-induced antibacterial activity by measuring ceftazidime MIC at 16 mg/L incubated for 18 hrs by broth dilution method (reference value: >[…] mg/L)
Klebsiella pneumoniae [24] = test: Inhibition of beta lactamase KPC-2 in Klebsiella pneumoniae 75 assessed as potentiation of meropenem-induced antibacterial activity by measuring meropenem MIC at 16 mg/L incubated for 18 hrs by broth dilution method (reference value: […] mg/L)
Pseudomonas aeruginosa [25] = test: Inhibition of beta lactamase VIM in Pseudomonas aeruginosa 698 assessed as potentiation of ceftazidime-induced antibacterial activity by measuring ceftazidime MIC at 16 mg/L incubated for 18 hrs by broth dilution method (reference value: […] mg/L)
Klebsiella pneumoniae [26] = test: Inhibition of beta lactamase KPC-3 in Klebsiella pneumoniae 81 assessed as potentiation of ceftazidime-induced antibacterial activity by measuring ceftazidime MIC at 16 mg/L incubated for 18 hrs by broth dilution method (reference value: >[…] mg/L)
[27] = biological target: Class A carbapenemase KPC-2 (Escherichia coli) (UniProt A8DS27); test: Inhibition of beta lactamase KPC-2 in Escherichia coli 76 assessed as potentiation of meropenem-induced antibacterial activity by measuring meropenem MIC at 16 mg/L incubated for 18 hrs by broth dilution method (reference value: >[…] mg/L)
Escherichia coli [28] = test: Inhibition of beta lactamase CMY-2 in Escherichia coli 77 assessed as potentiation of ceftazidime-induced antibacterial activity by measuring ceftazidime MIC at 16 mg/L incubated for 18 hrs by broth dilution method (reference value: […] mg/L)
[29] = system: Klebsiella pneumoniae ATCC BAA-1705; test: Inhibition of beta lactamase KPC-2 in Klebsiella pneumoniae ATCC BAA 1705 assessed as potentiation of meropenem-induced antibacterial activity by measuring meropenem MIC at 16 mg/L incubated for 18 hrs by broth dilution method (reference value: […] mg/L)
Pseudomonas aeruginosa [30] = test: Inhibition of beta lactamase OXA-15 in Pseudomonas aeruginosa 852 assessed as potentiation of ceftazidime-induced antibacterial activity by measuring ceftazidime MIC at 16 mg/L incubated for 18 hrs by broth dilution method (reference value: >[…] mg/L)
[31] = system: Klebsiella pneumoniae ATCC BAA-1705; test: Inhibition of beta lactamase KPC in Klebsiella pneumoniae ATCC BAA 1705 assessed as potentiation of meropenem-induced antibacterial activity by measuring diameter of zone inhibition at 0.3 mg incubated for 18 hrs in presence of 10 ug meropenem by CLSI disc diffusion method (Rvb=[…] mm)
Acinetobacter baumannii [32] = test: Inhibition of beta lactamase OXA-24 in Acinetobacter baumannii 181 assessed as potentiation of ceftazidime-induced antibacterial activity by measuring ceftazidime MIC at 16 mg/L incubated for 18 hrs by broth dilution method (reference value: >[…] mg/L)
[33] = system: Klebsiella pneumoniae 700603; test: as §4, with “ceftazidime-induced” for “cefotaxime-induced”, “ceftazidime” for “cefotaxime”, “(Rvb=13” for “(Rvb=19”; method in brief: as §5
Escherichia coli [34] = test: Inhibition of beta lactamase CMY-2 in Escherichia coli 77 assessed as potentiation of ceftazidime-induced antibacterial activity by measuring diameter of zone inhibition at 0.3 mg incubated for 18 hrs in presence of 30 ug ceftazidime by CLSI disc diffusion method (Rvb=13 mm); method in brief: as §3

## C[Si]1(C)OB(O)c2cccc(Cl)c21
[1]
  diameter of the inhibition zone (DIZ): 25 mm
Candida albicans
  diameter of the inhibition zone (DIZ): 17 mm
Pichia kudriavzevii
  diameter of the inhibition zone (DIZ): 17 mm
Serratia marcescens
  DIZ: inactive
Escherichia coli [2]
  diameter of the inhibition zone (DIZ): inactive
Burkholderia cepacia
  diameter of the inhibition zone (DIZ): inactive
Staphylococcus aureus
  diameter of the inhibition zone (DIZ): 34 mm
Enterococcus faecium
  diameter of the inhibition zone (DIZ): 20 mm
[3]
  pKa: 6.5
Pseudomonas aeruginosa [4]
  diameter of the inhibition zone (DIZ): inactive
Bacillus subtilis
  diameter of the inhibition zone (DIZ): 32 mm
Proteus mirabilis
  diameter of the inhibition zone (DIZ): 19 mm
Acinetobacter baumannii [5]
  diameter of the inhibition zone (DIZ): inactive
Candida tropicalis
  diameter of the inhibition zone (DIZ): 12 mm
Saccharomyces cerevisiae
  diameter of the inhibition zone (DIZ): 30 mm
Enterobacter cloacae
  diameter of the inhibition zone (DIZ): inactive
Enterococcus faecalis
  diameter of the inhibition zone (DIZ): 15 mm
[6]
  diameter of the inhibition zone (DIZ): 33 mm
[7]
  diameter of the inhibition zone (DIZ): 13 mm
Candida parapsilosis
  diameter of the inhibition zone (DIZ): 12 mm
Klebsiella pneumoniae [8]
  DIZ: inactive
[9]
  diameter of the inhibition zone (DIZ): inactive

## OB(O)c1ccccc1
Klebsiella pneumoniae [10]
  MIC: 16 µg/mL
Klebsiella pneumoniae [11]
  MIC: 64 µg/mL
Escherichia coli [12]
  MIC: 8 µg/mL
Pseudomonas aeruginosa [13]
  inhibition zone (IZ): 22 mm
Acinetobacter baumannii [14]
  MIC: > 64 µg/mL
Klebsiella pneumoniae [15]
  MIC: 32 µg/mL
Klebsiella pneumoniae [16]
  MIC: 2 µg/mL
[17]
  inhibition zone (IZ): 19 mm
[18]
  MIC: > 64 µg/mL
Escherichia coli [19]
  MIC: 0.25 µg/mL
Klebsiella pneumoniae [20]
  MIC: 16 µg/mL
[21]
  MIC: 32 µg/mL
Klebsiella pneumoniae [22]
  MIC: 8 µg/mL
Pseudomonas aeruginosa [23]
  MIC: 8 µg/mL
Klebsiella pneumoniae [24]
  MIC: 16 µg/mL
Pseudomonas aeruginosa [25]
  MIC: 64 µg/mL
Klebsiella pneumoniae [26]
  MIC: 16 µg/mL
[27]
  MIC: 32 µg/mL
Escherichia coli [28]
  MIC: 8 µg/mL
[29]
  MIC: 16 µg/mL
Pseudomonas aeruginosa [30]
  MIC: > 64 µg/mL
[31]
  inhibition zone (IZ): 22 mm
Acinetobacter baumannii [32]
  MIC: > 64 µg/mL
[33]
  inhibition zone (IZ): 14 mm
Escherichia coli [34]
  inhibition zone (IZ): 24 mm

Source: ChEMBL document CHEMBL4346672, “Antimicrobial and KPC/AmpC inhibitory activity of functionalized benzosiloxaboroles” (Eur J Med Chem, 2019)
